ChEMBL document CHEMBL1153304, “2,4-Diaminopyridine delta-opioid receptor agonists and their associated hERG pharmacology” (Bioorg Med Chem Lett, 2009)
pEC50, pKi: −log10 of the molar value. Active and inactive are the calls of the source. The rule behind the calls is not given here.

Key:
[1] = molecular target: T1, Delta-type opioid receptor (Homo sapiens, UniProt P41143); assay: Agonist activity at delta opioid receptor expressed in CHO cells assessed as inhibition of forskolin-stimulated cAMP production by ALPHAscreen assay; type: functional, cell-based
T1 sequence (P41143 whole entry): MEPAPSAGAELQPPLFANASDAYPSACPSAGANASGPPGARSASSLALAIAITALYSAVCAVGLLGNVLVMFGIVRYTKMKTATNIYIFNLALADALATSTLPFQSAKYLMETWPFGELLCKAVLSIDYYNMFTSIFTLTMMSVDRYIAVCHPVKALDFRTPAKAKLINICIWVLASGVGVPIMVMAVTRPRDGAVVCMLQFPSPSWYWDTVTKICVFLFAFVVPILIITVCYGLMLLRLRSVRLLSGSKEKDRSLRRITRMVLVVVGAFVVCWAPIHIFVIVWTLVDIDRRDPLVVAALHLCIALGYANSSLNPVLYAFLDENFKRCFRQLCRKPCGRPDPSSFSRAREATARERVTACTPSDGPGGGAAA
In short: (§1)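 CHO cells stably expressing a Flp-In delta opioid receptor construct, grown in DMEM/F12 with 2 mM L-glutamine, 500 µg/ml hygromycin and 10% heat-inactivated FBS. Cells resuspended at 8000 cells/well in HEPES pH 7.4/HBSS buffer with 0.1% BSA, 10 mM MgCl2 and 0.5 mM IBMX. Forskolin 20 µM final, 30 min. cAMP read by ALPHAscreen with biotin-cAMP competition after overnight incubation. EC50 from percentage agonist activity.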

Rattus norvegicus = species: Rattus norvegicus; assay: Inhibition of neuropathic pain in rat electromyography model; type: functional
In short: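 Rat electromyography (EMG) pain model. Agonist given by infusion protocol (bolus + continuous infusion) at 76 µg/kg + 72 µg/kg/hr, 240 µg/kg + 290 µg/kg/hr, or 660 µg/kg + 920 µg/kg/hr to reach target plasma levels. Mean free plasma concentration measured at each dose. Read-out: EMG response inhibition relative to control animals.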

[2] = Selectivity for human recombinant DOR over mu opioid receptor
Clearance in rat = settings: in vivo
Canis familiaris = species: Canis familiaris; assay: Effect on QTC prolongation in Beagle dog at 291 nM free plasma concentration; type: functional, organism-based; settings: Canis lupus familiaris
[3] = Metabolic stability in human liver microsomes assessed as intrinsic clearance; type: ADME, Microsome
[4] = molecular target: Voltage-gated inwardly rectifying potassium channel KCNH2 (Homo sapiens, UniProt Q12809); assay: Inhibition of human ERG
Voltage-gated inwardly rectifying potassium channel KCNH2, sequence (Q12809 whole entry): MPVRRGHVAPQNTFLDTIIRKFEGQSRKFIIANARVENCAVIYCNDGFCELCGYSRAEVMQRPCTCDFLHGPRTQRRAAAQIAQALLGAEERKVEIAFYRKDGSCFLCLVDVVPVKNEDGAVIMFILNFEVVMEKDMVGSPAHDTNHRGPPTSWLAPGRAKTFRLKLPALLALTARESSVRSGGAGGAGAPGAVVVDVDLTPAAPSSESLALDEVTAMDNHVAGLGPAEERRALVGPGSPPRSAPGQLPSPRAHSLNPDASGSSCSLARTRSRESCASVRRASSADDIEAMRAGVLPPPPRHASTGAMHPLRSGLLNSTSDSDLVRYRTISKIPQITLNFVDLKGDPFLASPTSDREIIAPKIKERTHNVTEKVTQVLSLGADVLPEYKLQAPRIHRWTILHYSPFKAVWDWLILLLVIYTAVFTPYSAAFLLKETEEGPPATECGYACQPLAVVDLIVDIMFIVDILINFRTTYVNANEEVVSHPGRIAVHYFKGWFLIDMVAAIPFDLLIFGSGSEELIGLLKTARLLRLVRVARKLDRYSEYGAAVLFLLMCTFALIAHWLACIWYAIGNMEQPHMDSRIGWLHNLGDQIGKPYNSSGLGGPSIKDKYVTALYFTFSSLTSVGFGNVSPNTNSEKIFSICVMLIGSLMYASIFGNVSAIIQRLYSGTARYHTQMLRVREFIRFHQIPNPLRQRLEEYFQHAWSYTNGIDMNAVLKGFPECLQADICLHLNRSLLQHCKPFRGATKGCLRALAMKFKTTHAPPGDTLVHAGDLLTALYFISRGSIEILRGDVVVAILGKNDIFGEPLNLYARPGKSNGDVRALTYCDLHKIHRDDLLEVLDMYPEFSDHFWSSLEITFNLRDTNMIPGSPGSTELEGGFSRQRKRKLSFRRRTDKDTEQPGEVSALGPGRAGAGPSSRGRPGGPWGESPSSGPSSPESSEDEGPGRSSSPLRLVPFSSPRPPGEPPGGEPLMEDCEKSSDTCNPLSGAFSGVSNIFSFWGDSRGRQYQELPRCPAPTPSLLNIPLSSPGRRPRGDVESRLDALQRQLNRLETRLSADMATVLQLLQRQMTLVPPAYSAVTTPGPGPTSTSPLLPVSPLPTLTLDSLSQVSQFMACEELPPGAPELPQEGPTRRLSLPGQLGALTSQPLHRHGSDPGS

Mu-type opioid receptor = Mu-type opioid receptor (Homo sapiens, UniProt P35372); assay: Agonist activity at mu opioid receptor; type: functional
Mu-type opioid receptor, sequence (P35372 whole entry): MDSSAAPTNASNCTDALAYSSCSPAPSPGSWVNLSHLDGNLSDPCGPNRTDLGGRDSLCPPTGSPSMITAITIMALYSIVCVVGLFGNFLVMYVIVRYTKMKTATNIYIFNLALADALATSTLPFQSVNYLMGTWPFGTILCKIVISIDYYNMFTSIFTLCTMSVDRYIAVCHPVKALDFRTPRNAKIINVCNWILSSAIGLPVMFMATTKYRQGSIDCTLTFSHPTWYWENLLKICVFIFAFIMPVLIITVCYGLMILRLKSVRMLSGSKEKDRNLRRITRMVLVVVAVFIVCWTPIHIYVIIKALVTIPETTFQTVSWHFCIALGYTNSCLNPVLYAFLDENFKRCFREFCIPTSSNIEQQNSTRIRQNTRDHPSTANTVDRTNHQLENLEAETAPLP

[5] = molecular target: T1, Delta-type opioid receptor; assay: Agonist activity at human recombinant delta opioid receptor expressed in CHO cells assessed as inhibition of forskolin-stimulated cAMP production by ALPHAscreen assay relative to BW373U86; type: functional, cell-based; in short: as §1

pEC50 [1] | fold change (FC) [2] | microsomal CLint [3] | Compound | pKi [4] | also measured
8.30 |  | 22 µL/min/mg | Nc1ccnc(N2CCC(C(=O)Nc3ccc4ccccc4n3)(c3ccccc3)CC2)c1 |  | 
6.07 | 2 |  | COc1cccc(C2(C)CN(c3cc(N)ccn3)C2)c1 | 5.74 | 
7.77 | 50 | 40 µL/min/mg | COc1ccc(CNC(=O)C2(c3ccccc3)CCN(c3cc(N)ccn3)CC2)cc1 |  | 
7.89 | 50 | 46 µL/min/mg | Nc1ccnc(N2CCC(C(=O)N3CCc4ccccc4C3)(c3ccccc3)CC2)c1 |  | 
7.22 | 50 | 14 µL/min/mg | Nc1ccnc(N2CCC(NC(=O)c3ccccn3)(c3ccccc3)CC2)c1 | 6.26 | 
7.85 | 50 | 43 µL/min/mg | COc1ccc(C(=O)NC2(c3ccccc3)CCN(c3cc(N)ccn3)CC2)c(OC)c1 |  | 
 |  | 20 µL/min/mg | Nc1ccnc(N2CCC(n3c(=O)n(Cc4ccccc4)c4cccnc43)CC2)c1 |  | 
7.23 | 50 | 10 µL/min/mg | Nc1ccnc(N2CCC3(CC2)OC(c2ccccc2)c2ccccc23)c1 (stereo unspecified) | 7.74 | 
6.77 | 50 | 13 µL/min/mg | Nc1ccnc(N2CCC(NC(=O)[C@@H]3CCCO3)(c3ccccc3)CC2)c1 |  | 
7.62 | 17 | 62 µL/min/mg | CCOC(=O)N1CCN(C(=O)C2(c3ccccc3)CCN(c3cc(N)ccn3)CC2)CC1 |  | 
 |  | 23 µL/min/mg | COc1ccc(-n2c(=O)n(C3CCN(c4cc(N)ccn4)CC3)c3ncccc32)cc1 | 6.06 | 
7.23 | 50 | 69 µL/min/mg | COc1ccc(C(=O)NC2(c3ccccc3)CCN(c3cc(N)ccn3)CC2)cc1Cl | 6.46 | 
7.92 | 50 | 13 µL/min/mg | CCN(CC)C(=O)[C@H]1OC2(CCN(c3cc(N)ccn3)CC2)c2ccccc21 | < 5.00 | 
6.58 | 50 | < 7 µL/min/mg | CC(=O)C1(c2ccccc2)CCN(c2cc(N)ccn2)CC1 |  | pEC50 (Mu-type opioid receptor): < 5.00; Emax [5]: 100%
6.51 | 50 |  | Nc1ccnc(N2CCC3(CC2)OCc2ccccc23)c1 |  | 
 |  | 19 µL/min/mg | Nc1ccnc(N2CCC(n3c(=O)n(-c4ccccc4)c4cccnc43)CC2)c1 | 6.04 | 
 |  | 13 µL/min/mg | Nc1ccnc(N2CCC(n3c(=O)n(CC4CC4)c4cccnc43)CC2)c1 | 6.13 | 

Compound | pEC50 [1] | fold change (FC) [2] | microsomal CLint [3] | pKi [4] | also measured
CN(C)C(=O)[C@H]1CC2(CCN(c3cc(N)ccn3)CC2)c2ccccc21 | 7.57 | 50 | < 7 µL/min/mg |  | inhibition (INH) (Rattus norvegicus): 60%; clearance (Clearance in rat): > 70 mL/min/kg; Activity (Canis familiaris): Active
COc1cccc(C(=O)N(c2ccccn2)C2CCN(c3cc(N)ccn3)CC2)c1 |  |  | 17 µL/min/mg | 5.01 | 
Nc1ccnc(N2CCC(N(C(=O)C3CCCCC3)c3ccccn3)CC2)c1 |  |  | 80 µL/min/mg |  | 
COc1ccc(C(=O)N(c2cc(C)ccn2)C2CCN(c3cc(N)ccn3)CC2)cc1 |  |  | 12 µL/min/mg |  | 
Nc1ccnc(N2CCC(N(C(=O)C3CC3)c3ccccn3)CC2)c1 |  |  | < 7 µL/min/mg |  | 
